According to ChEMBL document CHEMBL3739264, “Synthesis and bio-evaluation of novel quinolino-stilbene derivatives as potential anticancer agents” (Bioorg Med Chem, 2015):
Activity calls are given as the source filed them. The calls are words filed in the database; no cut-off is given here.

Key:
[1] = test system: MCF7; assay: Antiproliferative activity against human MCF7 cells after 72 hrs by SRB assay; type: functional, cell-based; conditions: MCF7, 72 h
Outline: (§1)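 Cells seeded at 4,000-5,000/well for 16 h, then exposed 72 h to serial dilutions of compound in DMSO; sham DMSO as 100% and TCA-treated wells as 0%. IC50 from sigmoidal dose-response curves; two biological replicates, four technical each.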

[2] = test system: MDA-MB-231; assay: Antiproliferative activity against human MDA-MB-231 cells after 72 hrs by SRB assay; type: functional, cell-based; conditions: MDA-MB-231, 72 h
Outline: as §1, with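 “0%. Fixed in 10% TCA at 4°C for 1 h, stained with 0.4% SRB for 30 min, dye solubilised in 10 mmol Tris pH 10.5, read at 540 nm.” for “0%.”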

[3] = test system: HeLa; assay: Antiproliferative activity against human HeLa cells after 72 hrs by SRB assay; type: functional, cell-based
Outline: as §1, with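 “0%. Fixed in 10% TCA at 4°C for 1 h, stained with 0.4% SRB for 30 min, dye solubilised in 10 mmol Tris pH 10.5, read at 540 nm.” for “0%.”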

[4] = test system: MDA-MB-468; assay: Antiproliferative activity against human MDA-MB-468 cells after 72 hrs by SRB assay; type: functional, cell-based; conditions: MDA-MB-468, 72 h
Outline: as §1, with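 “0%. Fixed in 10% TCA at 4°C for 1 h, stained with 0.4% SRB for 30 min, dye solubilised in 10 mmol Tris pH 10.5, read at 540 nm.” for “0%.”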

[5] = Antiproliferative activity against human 184B5 cells after 72 hrs by SRB assay; type: cell-based; conditions: 184B5, 72 h
Outline: as §1, with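 “0%. Fixed in 10% TCA at 4°C for 1 h, stained with 0.4% SRB for 30 min, dye solubilised in 10 mmol Tris pH 10.5, read at 540 nm.” for “0%.”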

[6] = molecular target: Tubulin (Homo sapiens) (UniProt P68371+Q9H4B7+P0DPH7+P68366+Q13509+Q71U36+P04350+Q3ZCM7+P07437+P68363+Q9BQE3+Q6PEY2+Q13885+Q9BVA1+Q9BUF5); conditions: 5 uM
[7] = test system: MDA-MB-468; assay: Cell cycle arrest in human MDA-MB-468 cells assessed as accumulation at G0-G1 phase at 1 uM after 48 hrs by flow cytometry analysis relative to control; type: functional
Outline: (§2)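 Cells seeded overnight at about 1 × 10^6 per plate, treated next morning, and harvested at set times. Fixed in 75% ethanol at -20°C for 12-24 h, then stained 1 h in PBS with 0.3% NP-40, 100 µg/ml RNase A and 100 µg/ml propidium iodide. Phase distribution read from DNA content by flow cytometry against sham-treated cells.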

[8] = test system: MDA-MB-468; assay: Cell cycle arrest in human MDA-MB-468 cells assessed as accumulation at sub-G1 phase at 1 uM after 48 hrs by flow cytometry analysis relative to control; type: functional; outline: as §2
[9] = test system: MDA-MB-468; assay: Cell cycle arrest in human MDA-MB-468 cells assessed as accumulation at G2/M phase at 1 uM after 72 hrs by flow cytometry analysis relative to control; type: functional; outline: as §2
[10] = test system: MDA-MB-468; assay: Cell cycle arrest in human MDA-MB-468 cells assessed as accumulation at sub-G1 phase at 1 uM after 24 hrs by flow cytometry analysis relative to control; type: functional; outline: as §2
[11] = test system: MDA-MB-468; assay: Cell cycle arrest in human MDA-MB-468 cells assessed as accumulation at G0-G1 phase at 1 uM after 12 hrs by flow cytometry analysis relative to control; type: functional; outline: as §2
[12] = test system: MDA-MB-468; assay: Cell cycle arrest in human MDA-MB-468 cells assessed as accumulation at G2/M phase at 1 uM after 12 hrs by flow cytometry analysis relative to control; type: functional; outline: as §2
[13] = test system: MDA-MB-468; assay: Cell cycle arrest in human MDA-MB-468 cells assessed as accumulation at G0-G1 phase at 1 uM after 24 hrs by flow cytometry analysis relative to control; type: functional; outline: as §2
[14] = test system: MDA-MB-468; assay: Cell cycle arrest in human MDA-MB-468 cells assessed as accumulation at G0-G1 phase at 1 uM after 72 hrs by flow cytometry analysis relative to control; type: functional; outline: as §2
[15] = test system: MDA-MB-468; assay: Cell cycle arrest in human MDA-MB-468 cells assessed as accumulation at sub-G1 phase at 1 uM after 72 hrs by flow cytometry analysis relative to control; type: functional; outline: as §2
[16] = test system: MDA-MB-468; assay: Induction of DNA damage in human MDA-MB-468 cells at 1 uM after 24 hrs by immunostaining; type: functional, cell-based
Outline: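 γH2A.X (phospho-Ser139) immunostaining, with HeLa at 6 µM for 24 or 48 h and MDA-MB468 at 1 µM. Cells on coverslips fixed and permeabilized in ice-cold methanol at -20°C. Blocked in 1% FBS, primary antibody 1:200 overnight at 4°C, then fluorophore-conjugated secondary 1 h. DNA counterstained with DRAQ5.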

[17] = test system: MDA-MB-468; assay: Cell cycle arrest in human MDA-MB-468 cells assessed as accumulation at S phase at 1 uM after 72 hrs by flow cytometry analysis relative to control; type: functional; outline: as §2
[18] = test system: MDA-MB-468; assay: Cell cycle arrest in human MDA-MB-468 cells assessed as accumulation at G2/M phase at 1 uM after 24 hrs by flow cytometry analysis relative to control; type: functional; outline: as §2
[19] = test system: MDA-MB-468; assay: Cell cycle arrest in human MDA-MB-468 cells assessed as accumulation at sub-G1 phase at 1 uM after 12 hrs by flow cytometry analysis relative to control; type: functional; outline: as §2
[20] = test system: MDA-MB-468; assay: Cell cycle arrest in human MDA-MB-468 cells assessed as accumulation at S phase at 1 uM after 12 hrs by flow cytometry analysis relative to control; type: functional; outline: as §2
[21] = test system: MDA-MB-468; assay: Cell cycle arrest in human MDA-MB-468 cells assessed as accumulation at S phase at 1 uM after 48 hrs by flow cytometry analysis relative to control; type: functional; outline: as §2
[22] = test system: MDA-MB-468; assay: Cell cycle arrest in human MDA-MB-468 cells assessed as accumulation at S phase at 1 uM after 24 hrs by flow cytometry analysis relative to control; type: functional; outline: as §2
[23] = test system: MDA-MB-468; assay: Cell cycle arrest in human MDA-MB-468 cells assessed as accumulation at G2/M phase at 1 uM after 48 hrs by flow cytometry analysis relative to control; type: functional; outline: as §2

Row | Structure (SMILES) | IC50 [1] [µM] | IC50 [2] [µM] | IC50 [3] [µM] | IC50 [4] [µM] | IC50 [5] [µM] | further results
1 | FC(F)(F)c1ccc(/C=C\c2cc3ccccc3nc2Cl)c(C(F)(F)F)c1 | 10.5 | 41.8 | 35.9 |  |  | 
2 | CC[C@@]1(O)C(=O)OCc2c1cc1n(c2=O)Cc2cc3ccccc3nc2-1 [CAMPTOTHECIN] |  | 0.00577 | 0.00613 | 0.0148 | 0.00496 | 
3 | CC(=O)O[C@H]1C(=O)[C@@]2(C)[C@H]([C@H](OC(=O)c3ccccc3)[C@]3(O)C[C@H](OC(=O)[C@H](O)[C@@H](NC(=O)c4ccccc4)c4ccccc4)C(C)=C1C3(C)C)[C@]1(OC(C)=O)CO[C@@H]1C[C@@H]2O [PACLITAXEL] |  | 0.00256 | 0.00229 | 0.00387 | 0.00232 | 
4 | COC(=O)Nc1nc2cc(C(=O)c3cccs3)ccc2[nH]1 |  |  |  |  |  | inhibition [6]: Active
5 | COc1ccc2nc(Cl)c(/C=C\c3cccc(C(F)(F)F)c3)cc2c1 | 2.78 | 3.28 | 3.03 | 3.91 | 5.58 | 
6 | COc1ccc2nc(Cl)c(/C=C\c3ccccc3C(F)(F)F)cc2c1 | 4.47 | 2.77 | 2.6 | 4.98 | 5.31 | 
7 | FC(F)(F)c1cccc(/C=C\c2cc3cc4c(cc3nc2Cl)OCO4)c1 | 18.9 | 26 | 20.1 | > 50 | 17 | 
8 | Fc1ccc(/C=C\c2cc3ccc(Cl)cc3nc2Cl)cc1 | 16.9 | 42.6 | 38.6 | 10.9 | 26.9 | 
9 | FC(F)(F)c1cc(/C=C\c2cc3cc4c(cc3nc2Cl)OCO4)cc(C(F)(F)F)c1 | > 50 | > 50 | > 50 | > 50 | > 50 | 
10 | FC(F)(F)c1cccc(/C=C/c2cc3ccccc3nc2Cl)c1 | 24.4 | 45 | 20.3 | 24 | 24.7 | 
11 | COc1ccc2nc(Cl)c(/C=C\c3ccc(C(F)(F)F)cc3C(F)(F)F)cc2c1 | > 50 | > 50 | > 50 | > 50 | > 50 | 
12 | FC(F)(F)c1cc(/C=C\c2cc3ccc(Cl)cc3nc2Cl)cc(C(F)(F)F)c1 | 41.7 | > 50 | 41.4 | > 50 | 43 | 

More lines, main results first:

Row | IC50 [1] [µM] | IC50 [2] [µM] | IC50 [3] [µM] | IC50 [4] [µM] | Structure (SMILES) | IC50 [5] [µM] | further results
13 | 20.3 | 24 | 24.9 | 5.29 | Fc1ccc(/C=C\c2cc3ccccc3nc2Cl)cc1 | 35.7 | 
14 | 14.1 | 11 | > 50 | 14.8 | COc1ccc2nc(Cl)c(/C=C/c3ccc(F)cc3)cc2c1 | 9.74 | 
15 | 15.1 | > 50 | > 50 | 0.12 | Fc1ccc(/C=C/c2cc3ccccc3nc2Cl)cc1 | 38.5 | Activity [7]: 21.8%; Activity [8]: 40.6%; Activity [9]: 6.7%; Activity [10]: 13.7%; Activity [11]: 37%; Activity [12]: 21.9%; Activity [13]: 23.1%; Activity [14]: 16.1%; Activity [15]: 65%; Activity [16]: Active; Activity [17]: 11.4%; Activity [18]: 20.2%; Activity [19]: 5%; Activity [20]: 34.5%; Activity [21]: 22%; Activity [22]: 41.7%; Activity [23]: 15%
16 | 4.7 | 4.47 | 4.14 | 5.79 | COc1ccc2nc(Cl)c(/C=C\c3cc(C(F)(F)F)cc(C(F)(F)F)c3)cc2c1 | 7.97 | 
17 | 12.4 | 22.8 | 16.2 | 22.7 | COc1ccc2nc(Cl)c(/C=C\c3ccc(C(F)(F)F)cc3)cc2c1 | 40 | 
18 |  | 36.5 | 30 | 19.9 | CCN(CC)CCCC(C)Nc1ccnc2cc(Cl)ccc12 (stereo not drawn) [CHLOROQUINE] | 63.1 | 
19 | 47 | 48.8 | > 50 | > 50 | COc1ccc2nc(Cl)c(/C=C/c3ccc(C(F)(F)F)cc3)cc2c1 | 33.5 | 
20 | 8.97 | 11.4 | 9.67 | 15.2 | COc1ccc2nc(Cl)c(/C=C\c3ccc(F)cc3)cc2c1 | 19.2 | 
21 | 4.26 | 5.36 | 4.22 | 7.38 | FC(F)(F)c1ccc(/C=C\c2cc3ccccc3nc2Cl)cc1 | 7.94 | 
22 | 6.45 | 13.6 | 12.6 | 16.1 | FC(F)(F)c1ccc(/C=C\c2cc3ccc(Cl)cc3nc2Cl)cc1 | 26.4 | 
23 | 7.46 | 10.1 | 6.78 | 10.5 | FC(F)(F)c1cc(/C=C\c2cc3ccccc3nc2Cl)cc(C(F)(F)F)c1 | 13.7 | 
